# Compound activity deposited in PubChem by several laboratories.
# In the library only some 2.2% were active in any assay of this set; here they are far more common.
# AI-2 QS modul – modulates the Vibrio harveyi AI-2 quorum sensing system; Vibrio harveyi JMH597 AI-2 luminescence/OD600 ratio, 9 h; stronger effect = lower value; strain lacks LuxN and CqsS sensors; 0 = neutral-control median; activity change, % at 7.5 µM; 0.4% of 300,000 active; AID 2094; in the data active = activity change below about -75%, passing the limit was not always enough; inconclusive = no clear call, values can overlap the other calls;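 note: luminescence divided by OD600 gain over 9 h not by final OD600 alone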
# HDAC3 inh – inhibitors of human histone deacetylase 3; recombinant HDAC3, fluorogenic peptide/trypsin coupled, fluorescence; inhibition, % at 8.3 µM; 0.15% of 320,000 active; AID 2718; in the data active = inhibition above about 26%, passing the limit was not always enough; inconclusive = no clear call, values can overlap the other calls
# Target sequence (O15379 whole entry, looked up): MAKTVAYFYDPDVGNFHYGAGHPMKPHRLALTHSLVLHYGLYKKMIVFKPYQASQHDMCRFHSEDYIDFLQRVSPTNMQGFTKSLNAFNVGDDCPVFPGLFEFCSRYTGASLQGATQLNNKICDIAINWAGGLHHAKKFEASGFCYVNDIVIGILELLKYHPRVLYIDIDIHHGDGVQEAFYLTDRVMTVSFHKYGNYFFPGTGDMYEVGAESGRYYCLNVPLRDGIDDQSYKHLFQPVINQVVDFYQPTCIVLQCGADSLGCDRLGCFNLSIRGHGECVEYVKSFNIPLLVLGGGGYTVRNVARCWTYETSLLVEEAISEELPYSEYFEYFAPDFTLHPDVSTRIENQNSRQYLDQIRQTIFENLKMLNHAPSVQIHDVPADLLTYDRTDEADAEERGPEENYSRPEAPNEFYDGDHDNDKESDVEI
# Efflux pump inh – antifungal efflux pump inhibition, Nile Red retention. inhibition, % at 10 µM. S. cerevisiae Candida pump triplex. 0.44% of 330,000 active;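 active = plate passing quality check with inhibition over a set limit, or well fluorescence over plate mean plus 4 SD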;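 note: Nile Red retained in pooled yeast measured as flow cytometry median fluorescence; 0% = buffer negative control and 100% = Enniatin B positive control; higher means more Nile Red kept so more efflux inhibition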
# T cruzi repl – blocks replication of Trypanosoma cruzi; 1.4% of 300,000 active; T. cruzi beta-gal in NIH3T3, luminescence, 90 h; inhibition, % (no concentration beside the values); AID 1885;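 active = mean inhibition across valid replicates above about 55%, limit read from the data; inconclusive = mean below that limit but half or more replicates reach it; inactive = mean below it, under half of replicates reach it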;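 note: signal also drops with host cell toxicity which is not excluded here; 0% = plate median of DMSO wells and 100% = zero luminescence signal; higher percent means less beta-gal luminescence so fewer parasites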
#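 System: Mouse NIH/3T3 fibroblasts infected with β-gal-expressing T. cruzi Tulahuen C4 | Quantity: NIH/3T3 cells, 5,000 per well | Reagent: 5000 reporter trypomastigotes per well | Dosing: Compound pinned at 50 nL/well, DMSO | Schedule: 3 h host attachment, then at least 90 h co-culture | Detection: GalScreen luminescence, 60 min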
# PolyA inhibitor – yeast polyadenylation inhibition; S. cerevisiae SKY197-pL101 polyadenylation reporter, beta-gal luminescence; efflux-impaired pdr1/pdr3 knockout yeast; score 100 = 6 SD above DMSO; activity score, % at 12 µM; 0.02% of 300,000 active;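 active = lowest replicate activity score at least 50, where 100 means six control SD above control mean; inconclusive = lowest score under 50 but half or more replicates reach 50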;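 note: yeast exposed to compound for 9 h at 30 °C; higher score means more reporter readthrough which indicates perturbed polyadenylation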
# Yeast cmpd fluor – compound fluorescence in yeast efflux pump counter-screen; shares compounds with Efflux pump inh; S. cerevisiae AD/pABC3, flow cytometry; fluorescence ratio to DMSO, % at 10 µM; 4% of 1,700 active; AID 588517;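 active = fluorescence ratio to DMSO above its plate's cutoff, the plate mean ratio plus 5 SD, cut at about 210% in these data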;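 note: unstained yeast with no Nile Red so the signal is compound autofluorescence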
# Mdr1 pump inh – inhibitors of Candida albicans Mdr1 efflux pump; shares compounds with Efflux pump inh; S. cerevisiae AD/CaMDR1, Nile Red efflux, flow cytometry; inhibition, % at 10 µM; 1% of 1,700 active; AID 588518; in the data active = inhibition above about 26%;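 note: 0% = DMSO vehicle and 100% = reference inhibitor; higher means more Nile Red retained so more efflux inhibition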
# Cdr2 pump inh – blocks the Candida albicans Cdr2 efflux pump in yeast; shares compounds with Efflux pump inh; S. cerevisiae AD/CaCDR2, Nile Red retention, flow cytometry; Nile Red retention ratio vs DMSO, % at 10 µM; 4% of 1,700 active; AID 588520; in the data active = Nile Red retention ratio vs DMSO above about 190%;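 note: higher ratio means more blocking of Cdr2 efflux of the dye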
# Cdr1 pump inh – Candida Cdr1 efflux pump inhibition; shares compounds with Efflux pump inh; S. cerevisiae AD/CaCDR1, Nile Red efflux, flow cytometry; inhibition, % at 10 µM; 1% of 1,700 active;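 active = inhibition above the screen-wide mean plus twice its standard deviation, cut at about 32% in these data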
# An asterisk follows results filed as active; ? = inconclusive; / = not tested or not shown.
SMILES,AI-2 QS modul,HDAC3 inh,Efflux pump inh,T cruzi repl,PolyA inhibitor,Yeast cmpd fluor,Mdr1 pump inh,Cdr2 pump inh,Cdr1 pump inh
COc1ccc(S(=O)(=O)N2CCOC2CNC(=O)C(=O)NCc2ccccc2Cl)cc1 (configuration not stated),9,6,-3,2,13,98,0,101,0
COCCn1c(=O)c2c(nc3n2CC(C)CN3Cc2ccccc2)n(C)c1=O (configuration not stated),22,3,0,-10,5,/,/,/,/
COc1ccc(CCN2C(=O)CSC2c2ccc(F)cc2)cc1 (configuration not stated),12,-4,0,3,-7,/,/,/,/
CCOc1ccc(S(=O)(=O)N(C(=O)c2ccco2)c2cc3sc(=O)oc3c3ccccc23)cc1,33,1,2.0*,-7,-7,109,0,108,0
Clc1ccccc1/C=C/c1nc(-c2cccnc2)no1,-66,1,0,-30,-8,/,/,/,/
O=C(O)c1ccccc1N/C=C\[N+](=O)[O-],32,4,0.7*,1,-17,97,0,98,0
COc1ccc(C(=O)NCc2ccc3c(c2)OCO3)cc1,-7,-3,0,-7,27,/,/,/,/
COC(=O)c1cccc(-n2nnnc2SCC(=O)Nc2nc3c(s2)CCCC3)c1,15,5,1.5*,10,-2,79,0,93,0
Cn1nc(C(F)(F)F)c2cc(NC(=O)OCc3ccc(C(C)(C)C)cc3)sc21,-3,/,/,36,-1,/,/,/,/
CC(C)(C)C1=CC(O)(c2ccccc2)C=C(C(C)(C)C)C1=O,25,21,0,14,-25,/,/,/,/
Clc1ccc(OCCCN2CCCCC2)c(Br)c1,16,0,0,46,-4,/,/,/,/
CCOC(=O)c1ccc(S(=O)(=O)NNS(=O)(=O)c2ccc(C)cc2)cc1,9,2,2.1*,0,12,97,0,101,0
CC(CNC(=O)c1ccc(OC2CCN(Cc3ccccn3)CC2)cc1)c1ccccc1 (configuration not stated),7,-1,5.3*,-1,-1,102,0,96,0
O=C(CSc1nnc(COc2ccccc2Cl)o1)NC(=O)NCc1ccco1,-47,/,0,1,19,/,/,/,/
CC(C)c1ccc(C(=O)NC(=S)Nc2ccc3[nH]c(=O)[nH]c3c2)cc1,12,-4,0,5,8,108,0,112,0
Cc1cc(C)c(S(=O)(=O)c2cccc(Br)c2C)c(Cl)n1,8,6,0,13,-7,/,/,/,/
COc1ccc(-n2nc([N+](=O)[O-])c(=NCCCN3CCCC3=O)n2O)cc1,21,-2,0,49,7,/,/,/,/
CCN1/C(=C/C=C/C=C/C=C/c2sc3ccccc3[n+]2CC)Sc2ccccc21,35,6,0,52,-3,/,/,/,/
O=C(NCCc1ccccc1)c1c(F)cccc1F,-40,4,0,-3,3,/,/,/,/
COc1cc(/C=C2/CC/C(=C/c3ccc(O)c(OC)c3)C2=O)ccc1O,1,3,0.5*,-4,61*,116,0,100,0
COc1cccc(-n2c(SCC(=O)Nc3nc4ccccc4s3)nc3ccccc3c2=O)c1,17,/,0,8,17,/,/,/,/
COc1ccc(-c2cc(C(=O)Nc3ccc(C)c(N)c3)c3ccccc3n2)cc1,-1,1,0.5*,3,23,107,0,103,0
Cc1ccc(S(=O)(=O)c2ccc(Cl)cc2)cc1S(=O)(=O)N(C)CC(=O)O,2,1,15*,-1,8,101,0,98,0
O=C(Cn1nc(-c2ccc(F)cc2)ccc1=O)Nc1ccc(C(=O)NC2CC2)cc1,13,-5,0.4*,5,-17,81,0,89,0
COc1ccc(C(C(=O)NC(C)(C)C)N(CCc2ccccc2)C(=O)CCC(=O)Nc2cc(C)on2)cc1 (configuration not stated),4,6,0,11,-6,/,/,/,/
SMILES,AI-2 QS modul,HDAC3 inh,Efflux pump inh,T cruzi repl,PolyA inhibitor,Yeast cmpd fluor,Mdr1 pump inh,Cdr2 pump inh,Cdr1 pump inh
COc1cccc2sc(Nc3nc(-c4cc5ccccc5oc4=O)cs3)nc12,-4,4,0,6,3,/,/,/,/
CC(C)Cn1c(SCC(=O)c2ccc(Cl)s2)nnc1-c1ccco1,24,9,1.1*,14,-13,100,0,107,0
Cc1nnc(N/N=C/c2cc([N+](=O)[O-])c(N3CCC(C)CC3)cc2N2CCC(C)CC2)n1N,12,-9,7.2*,46,-17,107,0,107,0
COCC1CCN(C(=O)c2cc(COc3ccc(OC)c4ccccc34)on2)C1 (configuration not stated),15,0,7.2*,11,22,105,0,112,0
COc1ccc(-c2nc3ccccc3c(=O)n2CCOc2ccccc2C)cc1,8,-3,0.8*,-10,-16,104,0,110,0
CC(C)(C)NC(=O)C(=O)NNC(=O)COc1ccccc1,23,-4,28*,-13,-11,100,0,106,0
O=C(NCc1ccc(F)cc1)C1CCN(S(=O)(=O)c2cccnc2)CC1,-28,1,0,-17,21,/,/,/,/
Cc1ccc2c(nc3s/c(=C\c4ccc(-c5ccccc5C(=O)O)o4)c(=O)n32)c1C,48,1,0.7*,-23,-10,102,0,121,0
Cc1ccc(-c2csc(=S)n2CC(=O)OCC(=O)NC(C)C(C)C)cc1 (configuration not stated),-2,1,0.7*,19,-15,91,0,101,0
COc1ccc2c(C)cc(SCC(=O)NC3CCCC3)nc2c1,/,2,0,/,/,/,/,/,/
Cc1ccc(S(=O)(=O)CCSc2nccn2C)cc1,3,-1,3.3*,-14,0,98,0,99,0
Cc1ccc(-c2nnc(N)s2)cc1,8,1,5.5*,-8,-2,113,1,105,0
Clc1ccc(Cn2nc(-c3ccccc3)nc2-c2ccccc2)cc1,25,3,20*,41,-8,102,0,110,0
